Results on 13 molecules are retold here after PubChem BioAssay.

Experiment [1] is described as follows: hit retest on RPL19A-GFP reporter strain – cell-based, S. cerevisiae, flow cytometry, cherry picks, mother/daughter gates, confirmation (AID 2270;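 active = GFP response below 50% of the DMSO control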). The conditions noted are these: 3 h, at 10 µM, stronger effect = lower value, 100 = same GFP as DMSO wells. (In general: In flow cytometry, cells or beads pass a laser one at a time.)
Experiment [2] is described as follows: yeast TOR pathway reporter LAP4-GFP change – cell-based, cherry picks, flow cytometry, mother/daughter gates, confirmation (AID 2271;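 active = GFP response above 150% of the DMSO control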;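 note: ratio of sample to DMSO plate mean so 100% equals DMSO level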). Particulars: S. cerevisiae LAP4-GFP strain, 3 h, at 10 µM, stronger effect = higher value, 100 means same as DMSO control. In a few lines:
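System: Alexa 633-stained baker's yeast GFP-fusion strain / Medium: synthetic complete (SC) yeast growth medium / Doses: compound at 10 µM, single point / Times: 3 h treatment at 30 °C with rotation / Detection: HT flow cytometry, GFP fluorescence channel / Benchmarks: DMSO-only negative wells, rapamycin 400 ng/mL positive wells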

A short description of experiment [3]: TOR pathway reporter MEP2-GFP, retest of hits – S. cerevisiae, flow cytometry GFP, cherry picks, confirmation (AID 2272;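 active = GFP response above 150% of the DMSO control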;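 note: ratio of well signal to plate DMSO mean so 100% equals DMSO level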). Particulars: S. cerevisiae MEP2-GFP strain, 3 h, at 10 µM, stronger effect = higher value.
Experiment [4] is described as follows: yeast AGP1-GFP fluorescence change, single-dose – cell-based, flow cytometry, S. cerevisiae, cherry picks, confirmation (AID 2273).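 Note: median GFP channel fluorescence over the whole cell population gate.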 The conditions noted are these: S. cerevisiae AGP1-GFP strain, 3 h, at 10 µM.
A short description of experiment [5]: TOR pathway CIT2 reporter hit retest – S. cerevisiae, GFP fusion, cherry picks, mother/daughter gates, confirmation (AID 2274). The conditions noted are these: S. cerevisiae CIT2-GFP strain, flow cytometry, 3 h, at 10 µM, stronger effect = higher value.
Setting [6] is: measured here: daughter cell gate.
The mark [7] stands for this setting: measured here: mother cell gate.
Where [8] appears, read: measured here: daughter cell gate response.
Where [9] appears, read: measured here: mother cell gate response.

Activity calls are given as the source filed them.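 Rule for the calls, unless noted: active = GFP response above 150% of the DMSO level; inconclusive = fewer than 70 events counted for a yeast strain; inactive = the rest.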

On to `Cc1ccc(CCN2CC(C(=O)NCCCN(C)Cc3ccccc3)CC2=O)cc1` (stereo not drawn), for which the GFP response vs DMSO in experiment [1] was 99.1% (inactive); in experiment [1] (setting [6]) it was 99.3%; in experiment [1] (setting [7]) it was 98%; in experiment [3] it was 101% (inactive). Further, the figures for the GFP response relative to DMSO in experiment [2], in experiment [2] (setting [8]) and in experiment [2] (setting [9]) were 101% (inactive), 104% and 100%, respectively. Moreover, the GFP response, % of DMSO in experiment [4] was 103% (inactive); in experiment [5] it was 98.6% (inactive); in experiment [5] (setting [6]), 103%; in experiment [5] (setting [7]), 96%.

As to `CCCN(CCC)S(=O)(=O)c1ccc(C(=O)Nc2nnc(-c3cc(OC)cc(OC)c3)o2)cc1`, the GFP response vs DMSO in experiment [1] was 98.2% (inactive); in experiment [1] (setting [6]), 99.4%; in experiment [1] (setting [7]), 99%; in experiment [3], 102% (inactive). In addition, the GFP response relative to DMSO in experiment [2] was 91.5% (inactive); in experiment [2] (setting [8]) it was 91.2%; in experiment [2] (setting [9]), 91.9%. In addition, the GFP response, % of DMSO is 93.9% (inactive) in experiment [4], 101% (inactive) in experiment [5], 101% in experiment [5] (setting [6]) and 101% in experiment [5] (setting [7]).

On to `CC(C)Oc1ccc(C(=O)/C=C2/C(=O)Nc3ccccc32)cc1`, for which the GFP response vs DMSO in experiment [1] was 88.2% (inactive); in experiment [1] (setting [6]), 83.8%; in experiment [1] (setting [7]) it was 80.3%; in experiment [3], 111% (inactive). Further, the GFP response relative to DMSO in experiment [2] is 161% (active); in experiment [2] (setting [8]) it was 119%; in experiment [2] (setting [9]), 161%. For the same molecule, the GFP response, % of DMSO was 123% (inactive) in experiment [4], 110% (inactive) in experiment [5], 93.2% in experiment [5] (setting [6]) and 98.7% in experiment [5] (setting [7]).

For the molecule `CCS(=O)(=O)Nc1cccc(C2=NN(S(C)(=O)=O)C(c3ccccc3)C2)c1` (stereo not drawn), the GFP response vs DMSO in experiment [1] was 100% (inactive); in experiment [1] (setting [6]) it was 101%; in experiment [1] (setting [7]), 100%; in experiment [3], 120% (inactive). Also, the GFP response relative to DMSO in experiment [2] is 110% (inactive); in experiment [2] (setting [8]), 105%; in experiment [2] (setting [9]) it was 112%. Moreover, the GFP response, % of DMSO was 112% (inactive) in experiment [4], 111% (inactive) in experiment [5], 112% in experiment [5] (setting [6]) and 110% in experiment [5] (setting [7]).

Take `O=C(NCCCSc1ccccc1)c1cc(Cl)ccc1O`: the GFP response vs DMSO was 100% (inactive) in experiment [1], 98% in experiment [1] (setting [6]), 102% in experiment [1] (setting [7]) and 104% (inactive) in experiment [3]. The GFP response relative to DMSO in experiment [2] is 108% (inactive); in experiment [2] (setting [8]), 104%; in experiment [2] (setting [9]), 110%. Moreover, the GFP response, % of DMSO in experiment [4] is 90.5% (inactive); in experiment [5] it was 96.4% (inactive); in experiment [5] (setting [6]) it was 96.4%; in experiment [5] (setting [7]), 94.5%.

`Cc1cc(C)n2nc(C(=O)NC(c3ccccc3)c3ccccc3)nc2n1`: the GFP response vs DMSO is 98.6% (inactive) in experiment [1], 99.9% in experiment [1] (setting [6]), 98.2% in experiment [1] (setting [7]) and 98.8% (inactive) in experiment [3]. The GFP response relative to DMSO was 98.6% (inactive) in experiment [2], 99.7% in experiment [2] (setting [8]) and 99.2% in experiment [2] (setting [9]). Further, the GFP response, % of DMSO in experiment [4] is 104% (inactive); in experiment [5], 111% (inactive); in experiment [5] (setting [6]), 110%; in experiment [5] (setting [7]) it was 112%.

As to `Cc1ccc(/C=C2\SC(=S)N(CC3CCCO3)C2=O)o1` (stereo not drawn), the GFP response vs DMSO was 93.8% (inactive) in experiment [1], 94.2% in experiment [1] (setting [6]), 93.5% in experiment [1] (setting [7]) and 143% (inactive) in experiment [3]. Further, the GFP response relative to DMSO in experiment [2] is 189% (active); in experiment [2] (setting [8]) it was 167%; in experiment [2] (setting [9]), 194%. The GFP response, % of DMSO in experiment [4] was 100% (inactive); in experiment [5], 98.6% (inactive); in experiment [5] (setting [6]), 97.6%; in experiment [5] (setting [7]), 98.2%.

As for `Cc1ccc(N2C(=O)C3C4C=CC(CNC(=S)N5CCN(c6ccccc6)CC5)(O4)C3C2=O)cc1` (stereo not drawn), the GFP response vs DMSO in experiment [1] was 102% (inactive); in experiment [1] (setting [6]), 101%; in experiment [1] (setting [7]), 101%; in experiment [3] it was 100% (inactive). In addition, the GFP response relative to DMSO in experiment [2] was 89% (inactive); in experiment [2] (setting [8]), 94.1%; in experiment [2] (setting [9]), 92.1%. Besides, the GFP response, % of DMSO is 96.5% (inactive) in experiment [4], 110% (inactive) in experiment [5], 105% in experiment [5] (setting [6]) and 113% in experiment [5] (setting [7]).

`O=C(Nc1ccccc1N1CCOCC1)c1ccc([N+](=O)[O-])o1`: the GFP response vs DMSO in experiment [1] was 58.5% (inactive); in experiment [1] (setting [6]), 82.8%; in experiment [1] (setting [7]), 47.8%; in experiment [3] it was 90.5% (inactive). The GFP response relative to DMSO in experiment [2] is 128% (inactive); in experiment [2] (setting [8]), 104%; in experiment [2] (setting [9]), 116%. For the same molecule, the GFP response, % of DMSO in experiment [4] is 87.6% (inactive); in experiment [5], 63.9% (inactive); in experiment [5] (setting [6]), 77.5%; in experiment [5] (setting [7]) it was 55.2%.

`O=C(c1ccccc1)N1CCN(c2ccccc2F)CC1`: the GFP response vs DMSO in experiment [1] is 101% (inactive); in experiment [1] (setting [6]) it was 102%; in experiment [1] (setting [7]), 99.6%; in experiment [3], 103% (inactive). Besides, the GFP response relative to DMSO was 105% (inactive) in experiment [2], 104% in experiment [2] (setting [8]) and 96.4% in experiment [2] (setting [9]). In addition, the GFP response, % of DMSO in experiment [4] is 99.1% (inactive); in experiment [5], 95.8% (inactive); in experiment [5] (setting [6]), 97.6%; in experiment [5] (setting [7]), 90.4%.

As to `O=C(Nc1cc(Sc2ccccn2)cc([N+](=O)[O-])c1)c1cccc(Cl)c1`, the GFP response vs DMSO in experiment [1] was 96.9% (inactive); in experiment [1] (setting [6]) it was 95.3%; in experiment [1] (setting [7]), 96.3%; in experiment [3], 106% (inactive). For the same molecule, the GFP response relative to DMSO is 102% (inactive) in experiment [2], 104% in experiment [2] (setting [8]) and 104% in experiment [2] (setting [9]). Further, the GFP response, % of DMSO in experiment [4] is 103% (inactive); in experiment [5], 88.9% (inactive); in experiment [5] (setting [6]) it was 86.9%; in experiment [5] (setting [7]), 89.3%.

For the molecule `Nc1nc(SCC(=O)Nc2cc(C(F)(F)F)ccc2N2CCOCC2)n[nH]1`, the GFP response vs DMSO is 99% (inactive) in experiment [1], 99.9% in experiment [1] (setting [6]), 97.9% in experiment [1] (setting [7]) and 105% (inactive) in experiment [3]. Besides, the GFP response relative to DMSO in experiment [2] was 101% (inactive); in experiment [2] (setting [8]) it was 101%; in experiment [2] (setting [9]) it was 98.3%. Further, the GFP response, % of DMSO is 101% (inactive) in experiment [4], 99.7% (inactive) in experiment [5], 99.1% in experiment [5] (setting [6]) and 98.5% in experiment [5] (setting [7]).

Turning to `COc1ccc(S(=O)(=O)NCC(=O)N(CC(=O)NCc2ccco2)Cc2ccc(F)cc2)cc1`, the GFP response vs DMSO in experiment [1] was 100% (inactive); in experiment [1] (setting [6]), 98.8%; in experiment [1] (setting [7]), 101%; in experiment [3], 99% (inactive). Besides, the GFP response relative to DMSO is 99.5% (inactive) in experiment [2], 99.1% in experiment [2] (setting [8]) and 100% in experiment [2] (setting [9]). The GFP response, % of DMSO in experiment [4] was 103% (inactive); in experiment [5], 103% (inactive); in experiment [5] (setting [6]) it was 105%; in experiment [5] (setting [7]) it was 101%.
